# Published values from different studies.
# Each line is one published result; the experiments were not run side by side.
# Target: Eukaryotic elongation factor 2 kinase (EEF2K, Homo sapiens, UniProt O00418)
Compound,effect on,action,technique,cell line,concentration,quantity,result
Cc1cc(NC(=O)c2cccc3cc(-c4cccc5[nH]nc(N)c45)ccc23)ccc1F,enzyme activity,inhibitor,,,0.1 µM,activity vs control,103%
Cn1c2c(c3ccc(Cl)c(Cl)c31)C(C#N)C1(CCNCC1)NC2=O (racemic),thermal stability,,DSF,,10 µM,ΔTm,0 °C
Cc1ccc(Nc2nccc(N(C)c3ccc4c(C)n(C)nc4c3)n2)cc1S(N)(=O)=O,enzyme activity,inhibitor,,,0.3 µM,inhibition,-7%
CN1CC(Oc2cnc(C#N)cc2-c2ccn3nc(NC(=O)C4CC4)cc3c2)C1,enzyme activity,inhibitor,,,1 µM,inhibition,9%
FC(F)c1nc2ccccc2n1-c1nc(N2CCOCC2)nc(N2CCOCC2)n1,enzyme activity,inhibitor,,,10 µM,remaining activity,96%
COc1cc2ncnc(Nc3ccc(Oc4ccccc4)cc3C)c2cc1OC,enzyme activity,inhibitor,,,1 µM,inhibition,2%
CNC(=O)c1cc(Oc2ccc(NC(=O)Nc3ccc(Cl)c(C(F)(F)F)c3)cc2)ccn1,enzyme activity,inhibitor,,,0.3 µM,inhibition,-6%
Cc1cnc(NC2CCOCC2)nc1-n1cnc(C(=O)NC(CN)c2cc(F)cc(Cl)c2)c1 (centres unmarked),enzyme activity,inhibitor,radiometric,,1 µM,remaining activity,108%
Cn1c2c(c3ccccc31)C(C#N)C(C)(C)NC2=O (centres unmarked),thermal stability,,DSF,,10 µM,ΔTm,0 °C
CCN1CCN(Cc2ccc(NC(=O)c3ccc(C)c(Oc4ccnc5[nH]ccc45)c3)cc2C(F)(F)F)CC1,target engagement in cells,inhibitor,chemoproteomics,A-375,5 µM,inhibition,-27.8%
CC(C)(C)c1nc2c(s1)c1nc(N)ncc1c1ccc(NS(=O)(=O)c3c(F)cccc3F)c(F)c12,enzyme activity,inhibitor,radiometric,,1 µM,remaining activity,88%
CC/C(=N\NC(=O)NCc1cccc(O)c1)c1ccc(O)c(C)c1O,enzyme activity,inhibitor,,,0.1 µM,inhibition,1.1%
COc1cc(Nc2cnc(C#N)c(O[C@H](C)CN(C)C)n2)ncc1-c1cnn(C)c1,enzyme activity,inhibitor,radiometric,,1 µM,remaining activity,94%
FC(F)(F)Oc1cccc(-c2cnc3ccc(-c4ccncc4)nn23)c1,enzyme activity,inhibitor,radiometric,,1 µM,activity vs control,99%
CNc1cc(Oc2cc(C(=O)Nc3cc(N4CCN(C)CC4)cc(C(F)(F)F)c3)ccc2C)ncn1,target engagement in cells,inhibitor,chemoproteomics,Huh-7,1 µM,inhibition,-99.1%
CC1(C)NC(=O)c2[nH]c3c(Cl)c(Cl)ccc3c2C1C#N (centres unmarked),thermal stability,,DSF,,10 µM,ΔTm,-0.3 °C
CCN(CC)CCNC(=O)c1c(C)[nH]c(/C=C2\C(=O)Nc3ccc(F)cc32)c1C,enzyme activity,inhibitor,,,0.3 µM,inhibition,-15%
CC(C)(C)C(=O)c1sc(NC2CCCCC2)nc1N,enzyme activity,inhibitor,,,10 µM,remaining activity,111%
N#CC1c2c([nH]c3c(Cl)c(Cl)ccc23)C(=O)NC12CCCCC2 (racemic),thermal stability,,DSF,,10 µM,ΔTm,-0.1 °C
Nc1nc(NC2CCCCC2)sc1C(=O)c1ccccc1,enzyme activity,inhibitor,,,10 µM,remaining activity,89%
Oc1cccc(-c2nc(N3CCOCC3)c3oc4ncccc4c3n2)c1,enzyme activity,inhibitor,,,10 µM,remaining activity,99%
CCN1CCC2(CC1)NC(=O)c1c(c3ccc(Cl)c(Cl)c3n1C)C2C#N (racemic),thermal stability,,DSF,,10 µM,ΔTm,0 °C
CCN(CC)c1ccc(C2=NNC(=O)CC2C)cc1[N+](=O)[O-] (centres unmarked),enzyme activity,inhibitor,,,10 µM,remaining activity,95%
